# Tests used:
# [1] = folding enthalpy; higher = less favourable; fluorescence melt of hairpins on a sequencing array, two-state fit; settings: sodium 0.088 M
# Procedure, shortened: (§1)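 On a sequenced MiSeq flow cell, library hairpins with annealed Cy3 and quencher oligos were imaged for Cy3 fluorescence in 2.5 °C steps up to 60 °C, in 50 mM Na-HEPES pH 8.0, 25 mM NaCl. Normalisation used pre-quench Cy3 and control constructs. Bootstrapped two-state fits gave melting temperature and folding enthalpy, combined by inverse variance across four replicates and with fitted temperatures raised by 9.35 °C to match UV melts.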
# [2] = melting temperature; fluorescence melt of hairpins on a sequencing array, two-state fit, raised by 9.35 °C to match UV melts; settings: sodium 0.088 M
# Procedure, shortened: as §1
Sequence,folding enthalpy [1] [kcal/mol],Tm [2] [°C]
GCGAACCCGAAAGGGCGC (((..(((....)))))),-21.4,55.5
CGTTGCGGAAACGCACG (((.(((....)))))),-21.4,52.8
GTGCTCGGAAACGAGTAC ((.((((....)))).)),-43.8,55.4
GCTCAGCGAAAGCCGCGC ((.(.((....)).).)),-17.8,42
GAAGCCGGAAACGGTTTC (((.(((....))).))),-40.2,49.9
GTACCTGGAAACAGGTAC (((((((....))))))),-41.8,61.9
GTCTAAGAAATTAGAC ((((((....)))))),-25.8,40.4
GATCTGGCGCCAGATC ((((((....)))))),-47.8,60.5
GCTTCGGCGAAAGCCAGC (((..(((....)))))),-10.3,40.2
GTCCCCACGAAAGTGGAC (((..(((....)))))),-6.73,29.3
GCTATCGAAAGATCAAGC ((((((....)))..))),-18.3,30.8
GTCAGGGGAAACCCCGAC (((.(((....))).))),-24.8,50.2
GTAGTCGAAAGACTGTAC ((((((....)))..))),-13.8,32.1
GCCACTGGAAACAGCGAC (.(.(((....))).).),-13.9,26
GGAGATGGAAACATCTTC (.(((((....))))).),-26.2,44.6
GATCGAGCCCTCGATC ((((((....)))))),-42.1,56.4
GTCACACGAAAGTGGGAC (((.(((....))).))),-31.9,69.1
GCGACGGGAAACCATCGC ((((.((....)).)))),-45.5,51.4
GCTTGGCGAAAGCTTAGC (((..((....))..))),-16.9,53.4
GGTTACGAAAGTAAACC ((((((....))).))),-24.2,48.8
GCAGTCACGAAAGTGTGC (((..(((....)))))),-19.5,38
GGCCTTGAAAAAGGCC ((((((....)))))),-39.9,68.4
GCACCCGGAAACGGACGC ((..(((....)))..)),-19.6,38.7

Sequence,folding enthalpy [1] [kcal/mol],Tm [2] [°C]
GATCGTACGACGATC ((((((...)))))),-37.2,54.5
GAGTTTGCGAAAGCACTC (((..(((....)))))),-15.2,34.1
GATGTGACGAAAGTCATC (((..(((....)))))),-12,34.2
ACGGAGAAATCCGT (((((....))))),-19,49.2
GCGTAAGTACGC ((((....)))),-23.9,52.9
GGCCGGGGAAACCCGGTC (.(((((....))))).),-24.6,67.9
GGGGGAGGAAACTCCTCC ((.((((....)))).)),-22,53.4
GATCACGGAAACGTGACC (.(((((....))))).),-14.7,45.1
GATCAAAAGGTTGATC ((((((....)))))),-23.9,36.1
GTATTCCGAAAGGATTAC (((.(((....))).))),-28.2,43.5
GTCATCACGAAAGTGGAC (((..(((....)))))),-12.7,35.3
GCAAGCCGAAAGGCGTGC (((.(((....))).))),-18.9,68.7
GCCGGGCGAAAGCACCGC ((.(.((....)).).)),-14.1,49
GATAAAGGAAACTTTATC (((((((....))))))),-31.7,44.4
GATCGCACTGCGATC ((((((...)))))),-35,68.3
GCAGCGCGAAAGCCGTGC (((..((....))..))),-15.3,43.9
GCACTAACGAAAGTTTGC (((..(((....)))))),-15,32.7
GACCGCGAAAGCGGCGTC ((((((....)))..))),-9.59,51.3
GCGTTCCCACGC ((((....)))),-23.4,51.9
GGTTAGGGAAACCCAACC ((((.((....)).)))),-28.6,41
GTAGTAGGAAACTACTGC (.(((((....))))).),-27.5,45.7
GGAGTACGAAAGTAATCC (((.(((....))).))),-31,51.4
GGCGCTGGAAACGGTGCC (((.(.(....).).))),-31.2,52.7

Sequence,folding enthalpy [1] [kcal/mol],Tm [2] [°C]
GATCTTATCAAAGATC ((((((....)))))),-33.1,44.2
GATCATGCGGATGATC ((((((....)))))),-34.1,47
GCGAACGAAAGTTTGCGC ((((((....)))..))),-41.9,61.8
GCCCACGAAAGTGACGGC ((((((....)))..))),-19.9,49.6
GTAGGCGAAAGCCCATAC ((((((....)))..))),-8.87,28.2
GACTATGGAAACATAGCC (.(((((....))))).),-22.6,35.7
GATCCGTTTCCGGATC ((((((....)))))),-41.2,58.9
GTATTTGCGAAAGCATAC (((..(((....)))))),-9.06,28.7
GTAGACGAAAGTCCTAC ((((((....))).))),-19.7,36.4
GCAAGCGCGAAAGCGTGC (((..(((....)))))),-12.5,47.5
GATCGTTAAGACGATC ((((((....)))))),-43.2,55.4
GATCTCGAATGAGATC ((((((....)))))),-39.5,57.5
GCAGCTCGAAAGAGTTGC (((.(((....))).))),-44.2,59.6
GCTCCACCGAAAGGTAGC (((..(((....)))))),-17.2,33.9
GCGACGCTTCGC ((((....)))),-14.7,55.7
GGAGACGGAAACGTTTCC (((.(((....))).))),-30.3,49.5
GGAAAAGAAATTTTCC ((((((....)))))),-23.4,37.7
GTTGCCGAAAGGCCGAAC ((((((....)))..))),-7.22,27.1
GATCATTATTATGATC ((((((....)))))),-32.2,47.5
GGATACGAAAGTATTTCC ((((((....)))..))),-24.9,28.1
GACTGCGAAAGCACTGTC ((((((....)))..))),-12.8,39.9
GTCGTTCCGAAAGGAGAC (((..(((....)))))),-22,35.1
GGGGCCGAAAGGCAACCC ((((((....)))..))),-15,57.3

Sequence,folding enthalpy [1] [kcal/mol],Tm [2] [°C]
GGCGCCGAAAGGCGGGCC ((((((....)))..))),-9.79,60.4
GATCAAAATTTTGATC ((((((....)))))),-40.1,48.3
GTACACGAAAGTGTCTAC ((((((....)))..))),-10.6,35.8
GGGATCGGAAACGATCTC (.(((((....))))).),-31.9,54.2
GCTTCTCCGAAAGGAAGC (((..(((....)))))),-24.2,45.3
GGGCCTGCGAAAGCACCC (((..(((....)))))),-9.63,50.5
GCGCGCGAAAGCGTTCGC ((((((....)))..))),-14.6,53.3
GTGATGCGAAAGCAACAC (((.(((....))).))),-33.4,56.4
GGTGGGCGAAAGCCGACC (((.(((....))).))),-19.6,61.9
GGCCACGGAAACATGGCC (((((.(....).))))),-49.2,53.3
GCGCCGGCGAAAGCCCGC (((..(((....)))))),-15.2,55.5
GGGTTTGGAAACAAACTC (.(((((....))))).),-29.8,46.6
GTTGGAGGAAACTCCAAC (((((((....))))))),-36,60.8
GATCCTAAGCAGGATC ((((((....)))))),-29.9,52.9
GATCTCCGAAGAGATC ((((((....)))))),-40.6,54
GTATCCCCGAAAGGGTAC (((..(((....)))))),-14.8,35.5
GACACGGCGAAAGCCGTC (((..(((....)))))),-6.25,32.9
GCAGCCGAAAGGCATTGC ((((((....)))..))),-15.6,41.5
GTGAACGGAAACATTCAC (((((.(....).))))),-31.7,35.4
GCACATCGAAAGATTTGC (((.(((....))).))),-36.1,45.2
GCGAAGTCTCGC ((((....)))),-14.2,47.7
GATCACTAGGTGATC ((((((...)))))),-40.9,55.2
GCCAACGAAAGTTATGGC ((((((....)))..))),-30.7,45.7
